Experiments:
CCRF-CEM [1] = assay: Efficacy was measured as the percentage binding to CEM cells.; type: functional, Homo sapiens
Outline: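 CEM T-cells, subcultured in RPMI-1640 with 20% serum and stored frozen, were set at 5×10^6 cells/0.1 mL binding buffer (RPMI-1640 with bacitracin). Unlabeled competitor was added at 10^-6–10^-3 M, then [3H]thymopentin (37 Ci/mmol, 548 000 cpm). Incubation was 25 °C for 30 min, followed by two ice-cold washes and scintillation counting. Values are means of replicates at 10^-4 and 10^-3 M.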

CCRF-CEM [2] = assay: Binding was measured using [3H]thymopentin was compared to the CEM cell binding assay.; type: functional, Homo sapiens; design: unit not given here
[3] = Half life by HPLC methods that permitted quantitative resolution of the decrease of TP-5 and the appearance of degradation products by absorbance in heparinized mouse serum; Not degraded; type: ADME
Outline: (§1)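 Mouse serum was prepared from whole blood with heparin sodium or EDTA as anticoagulant. Compounds were incubated for variable times, and incubation was ended by TFA to 10% (v/v) final, then 1 h at 0 °C and protein removal by centrifugation. Half-life came from HPLC absorbance following disappearance of parent and appearance of degradation products.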

[4] = Half life by HPLC methods that permitted quantitative resolution of the decrease of TP-5 and the appearance of degradation products by absorbance in human heparinized serum; Not degraded; type: ADME
[5] = Half life by HPLC methods that permitted quantitative resolution of the decrease of TP-5 and the appearance of degradation products by absorbance in heparinized mouse serum; type: functional, cell-free; outline: as §1
[6] = Half life by HPLC methods that permitted quantitative resolution of the decrease of TP-5 and the appearance of degradation products by absorbance in EDTA-treated mouse serum; type: ADME, organism-based; outline: as §1
[7] = Half life by HPLC methods that permitted quantitative resolution of the decrease of TP-5 and the appearance of degradation products by absorbance in human heparinized serum; type: ADME
[8] = Half life by HPLC methods that permitted quantitative resolution of the decrease of TP-5 and the appearance of degradation products by absorbance, heparinized mouse serum.; type: ADME; outline: as §1
[9] = Half life by HPLC methods that permitted quantitative resolution of the decrease of TP-5 and the appearance of degradation products by absorbance in heparinized mouse serum.; type: ADME; outline: as §1
[10] = Half life by HPLC methods that permitted quantitative resolution of the decrease of TP-5 and the appearance of degradation products by absorbance, heparinized mouse serum; Not degraded; type: ADME; outline: as §1
[11] = Half life by HPLC methods that permitted quantitative resolution of the decrease of TP-5 and the appearance of degradation products by absorbance, human heparinized serum; Not degraded; type: ADME
[12] = Half life by HPLC methods that permitted quantitative resolution of the decrease of TP-5 and the appearance of degradation products by absorbance, human heparinized serum; type: ADME, cell-free

Compound | Efficacy (CCRF-CEM [1]) | Binding (CCRF-CEM [2]) | also measured
CC(C)[C@H](NC(=O)[C@H](CC(=O)O)NC(=O)[C@H](CCCCN)NC(=O)[C@@H](N)CCCN=C(N)N)C(=O)C[C@H](Cc1ccccc1)C(=O)O (stereo in doubt; 1a-B) | 73 | 1673 | –
CCCC[C@H](NC(=O)[C@@H](N)CCCN=C(N)N)C(=O)N[C@@H](CC(=O)O)C(=O)N[C@@H](C)C(=O)C[C@H](Cc1ccccc1)C(=O)O (stereo in doubt; 1g-B) | 71 | 1715 | –
CCCC[C@@H](C(=O)N[C@@H](CC(=O)O)C(=O)N[C@H](C(=O)C[C@H](Cc1ccccc1)C(=O)O)C(C)C)N(C)C(=O)[C@@H](N)CCCN=C(N)N | 37 | 2356 | T1/2 [3]: Not degraded; T1/2 [4]: Not degraded
CC(C)[C@H](NC(=O)[C@H](CC(=O)O)NC(=O)[C@H](CCCCN)NC(=O)[C@@H](N)CCCN=C(N)N)C(=O)C[C@H](Cc1ccccc1)C(=O)O (stereo in doubt; 1a -A) [listing 1 of 2 here] | – | – | T1/2 [5]: 2 min
CC(C)[C@H](NC(=O)[C@H](CC(=O)O)NC(=O)[C@H](CCCCN)NC(=O)[C@@H](N)CCCN=C(N)N)C(=O)C[C@H](Cc1ccccc1)C(=O)O (stereo in doubt; 1a -A) [listing 2 of 2 here] | 70 | 1735 | half-life [6]: 4.9 min; half-life [7]: 2 min
CCCC[C@H](NC(=O)[C@@H](N)CCCN=C(N)N)C(=O)N[C@@H](CC(=O)O)C(=O)N[C@@H](C)C(=O)C[C@H](Cc1ccccc1)C(=O)O (stereo in doubt; 1g-A) | 73 | 1677 | half-life [6]: 20 min
CCCC[C@H](NC(=O)[C@@H](N)CCCN=C(N)N)C(=O)N[C@@H](CC(=O)O)C(=O)N[C@H](C(=O)C[C@H](Cc1ccccc1)C(=O)O)C(C)C (stereo in doubt; 1c-B) | 84 | 1453 | –
CCCC[C@H](NC(=O)[C@@H](N)CCCN=C(N)N)C(=O)N[C@@H](CC(=O)O)C(=O)N[C@H](C(=O)C[C@H](C(=O)O)C(C)C)C(C)C (stereo in doubt; 1h-B) | 71 | 1713 | T1/2 [8]: 2.6 min
CC(C)[C@H](NC(=O)[C@H](CC(=O)O)NC(=O)[C@@H]1CCCN1C(=O)[C@@H](N)CCCN=C(N)N)C(=O)C[C@H](Cc1ccccc1)C(=O)O (stereo in doubt; 1b-B) | 56 | 2000 | –
CC(C)[C@H](NC(=O)[C@H](CC(=O)O)NC(=O)[C@@H]1CCCN1C(=O)[C@@H](N)CCCN=C(N)N)C(=O)C[C@H](Cc1ccccc1)C(=O)O (stereo in doubt; 1b-A) | 64 | 1843 | half-life [6]: 17 min; half-life [9]: 4.5 min; half-life [7]: 6 min
CCCC[C@@H](C(=O)N[C@@H](CC(=O)O)C(=O)N[C@H](C(=O)C[C@H](C(=O)O)C(C)C)C(C)C)N(C)C(=O)[C@@H](N)CCCN=C(N)N | 37 | 2356 | T1/2 [10]: Not degraded; T1/2 [11]: Not degraded
CC(C)C[C@H](NC(=O)[C@@H](N)CCCN=C(N)N)C(=O)N[C@@H](CC(=O)O)C(=O)N[C@H](C(=O)C[C@H](Cc1ccccc1)C(=O)O)C(C)C | 65 | 1851 | –
CCCC[C@H](NC(=O)[C@@H](N)CCCN=C(N)N)C(=O)N[C@@H](CC(=O)O)C(=O)N[C@H](C(=O)C[C@H](C(=O)O)C(C)C)C(C)C (stereo in doubt; 1h-A) | 77 | 1600 | T1/2 [8]: 1.2 min; half-life [12]: 2.4 min
CCCC[C@H](NC(=O)[C@@H](N)CCCN=C(N)N)C(=O)N[C@@H](CC(=O)O)C(=O)N[C@H](C(=O)C[C@H](Cc1ccccc1)C(=O)O)C(C)C (stereo in doubt; 1c-A) | 95 | 1254 | half-life [6]: 21.1 min; half-life [9]: 5.5 min; half-life [7]: 1.9 min
CCCC[C@H](NC(=O)[C@@H](N)CCCN=C(N)N)C(=O)N[C@@H](CC(=O)O)C(=O)N[C@@H](C(C)C)C1CC(Cc2ccccc2)C(=O)O1 (stereo partly specified) | 16 | 2771 | –
CC(C)[C@H](NC(=O)[C@H](CC(=O)O)NC(=O)[C@H](CCCCN)NC(=O)[C@@H](N)CCCN=C(N)N)C(=O)C[C@H](Cc1ccccc1)C(=O)O (stereo in doubt; 1f-A) | 54 | 2044 | –
CCCC[C@H](NC(=O)[C@@H](N)CCCN=C(N)N)C(=O)N[C@@H](CC(=O)O)C(=O)N[C@@H](C(C)C)C(O)C[C@H](Cc1ccccc1)C(=O)O (stereo partly specified) | 35 | 2400 | –
CC(C)[C@H](NC(=O)[C@H](CC(=O)O)NC(=O)[C@H](C)NC(=O)[C@@H](N)CCCN=C(N)N)C(=O)C[C@H](Cc1ccccc1)C(=O)O | 67 | 1780 | –

Reference: ChEMBL document CHEMBL1130424, “Stabilized analogs of thymopentin. 1. 4,5-Ketomethylene pseudopeptides” (J Med Chem, 1997)
